According to article PMC11327602 (Heliyon, 2024):
Where “and” joins values, the source holds several entries; their conditions need not be identical. Equal entries are not always repeated.

Tests used:
ABTS method = details: for IC50: read-out: ABTS scavenging IC50
[1] = DPPH free radical scavenging activity; details: for IC50: read-out: DPPH scavenging IC50
[2] = target: Bacillus Pasteurii urease (Sporosarcina pasteurii, UniProt P41020); assay: Urease inhibition assay; type: biochemical; details: Enzyme (SEM ±) B.P Urease, IC50, mean ± SEM, 3 experiments
α-Glucosidase = α-Glucosidase (Saccharomyces cerevisiae, UniProt P53341); assay: α-Glucosidase inhibition assay; type: biochemical
Procedure, shortened: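 Test compound (200–800 μg/mL) pre-incubated 5 min at 37 °C with 2 % w/v starch (sucrose) solution in 0.2 M Tris buffer, pH 8.0. 5 mM p-nitrophenyl-α-D-glucopyranoside added intermittently, then α-glucosidase (1 U/mL), 40 min at 35 °C. Stopped with […]; absorbance read at 405 nm. % inhibition = (control − sample)/control × 100; samples above 50 % taken to IC50.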

jack bean urease = jack bean urease (Canavalia ensiformis, UniProt P07374); assay: Urease inhibition assay; type: biochemical; details: for IC50: Enzyme (SEM ±) J.B Urease, IC50, mean ± SEM, 3 experiments
[3] = Superoxide anion scavenging assay; details: for IC50: read-out: superoxide anion scavenging IC50

Sequence of α-Glucosidase (P53341 whole entry): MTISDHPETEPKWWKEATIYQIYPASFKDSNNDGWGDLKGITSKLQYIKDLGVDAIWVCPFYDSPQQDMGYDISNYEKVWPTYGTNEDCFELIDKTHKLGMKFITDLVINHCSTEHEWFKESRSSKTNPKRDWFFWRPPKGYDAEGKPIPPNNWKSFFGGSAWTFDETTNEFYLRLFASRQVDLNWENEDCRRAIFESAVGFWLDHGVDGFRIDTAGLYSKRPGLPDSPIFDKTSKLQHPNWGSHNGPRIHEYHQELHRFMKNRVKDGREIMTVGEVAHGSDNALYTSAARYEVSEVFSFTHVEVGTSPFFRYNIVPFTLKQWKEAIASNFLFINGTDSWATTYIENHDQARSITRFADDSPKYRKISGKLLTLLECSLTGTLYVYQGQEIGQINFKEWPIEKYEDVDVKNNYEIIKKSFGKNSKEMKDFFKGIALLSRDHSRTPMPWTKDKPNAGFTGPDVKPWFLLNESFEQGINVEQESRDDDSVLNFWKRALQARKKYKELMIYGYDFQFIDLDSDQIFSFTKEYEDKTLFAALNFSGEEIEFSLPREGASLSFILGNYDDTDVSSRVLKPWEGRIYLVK
Sequence of Bacillus Pasteurii urease (P41020 whole entry): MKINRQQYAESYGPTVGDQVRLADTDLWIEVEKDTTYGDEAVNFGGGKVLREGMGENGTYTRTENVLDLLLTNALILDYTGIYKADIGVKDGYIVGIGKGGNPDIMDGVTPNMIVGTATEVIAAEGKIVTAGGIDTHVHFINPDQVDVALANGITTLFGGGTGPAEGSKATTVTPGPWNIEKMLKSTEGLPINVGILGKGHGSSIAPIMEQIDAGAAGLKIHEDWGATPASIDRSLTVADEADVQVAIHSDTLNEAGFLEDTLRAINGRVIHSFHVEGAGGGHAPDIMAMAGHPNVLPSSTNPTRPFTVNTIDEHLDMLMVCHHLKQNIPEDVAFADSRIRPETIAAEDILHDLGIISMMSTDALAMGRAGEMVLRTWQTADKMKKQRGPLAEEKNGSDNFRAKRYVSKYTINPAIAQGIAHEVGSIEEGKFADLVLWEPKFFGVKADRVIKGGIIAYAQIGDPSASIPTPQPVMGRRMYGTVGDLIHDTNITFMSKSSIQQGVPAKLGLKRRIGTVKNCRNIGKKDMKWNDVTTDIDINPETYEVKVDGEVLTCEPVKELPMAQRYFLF
Sequence of Bacillus Pasteurii urease (P41021 whole entry partner): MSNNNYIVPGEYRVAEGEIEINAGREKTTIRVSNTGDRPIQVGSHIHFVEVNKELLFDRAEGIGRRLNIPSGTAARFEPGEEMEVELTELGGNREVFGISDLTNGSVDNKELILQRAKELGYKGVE
Sequence of Bacillus Pasteurii urease (P41022 whole entry partner): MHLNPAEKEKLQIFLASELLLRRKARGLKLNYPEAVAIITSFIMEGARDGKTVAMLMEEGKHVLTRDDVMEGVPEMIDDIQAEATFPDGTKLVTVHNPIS
Sequence of jack bean urease (P07374 whole entry, looked up): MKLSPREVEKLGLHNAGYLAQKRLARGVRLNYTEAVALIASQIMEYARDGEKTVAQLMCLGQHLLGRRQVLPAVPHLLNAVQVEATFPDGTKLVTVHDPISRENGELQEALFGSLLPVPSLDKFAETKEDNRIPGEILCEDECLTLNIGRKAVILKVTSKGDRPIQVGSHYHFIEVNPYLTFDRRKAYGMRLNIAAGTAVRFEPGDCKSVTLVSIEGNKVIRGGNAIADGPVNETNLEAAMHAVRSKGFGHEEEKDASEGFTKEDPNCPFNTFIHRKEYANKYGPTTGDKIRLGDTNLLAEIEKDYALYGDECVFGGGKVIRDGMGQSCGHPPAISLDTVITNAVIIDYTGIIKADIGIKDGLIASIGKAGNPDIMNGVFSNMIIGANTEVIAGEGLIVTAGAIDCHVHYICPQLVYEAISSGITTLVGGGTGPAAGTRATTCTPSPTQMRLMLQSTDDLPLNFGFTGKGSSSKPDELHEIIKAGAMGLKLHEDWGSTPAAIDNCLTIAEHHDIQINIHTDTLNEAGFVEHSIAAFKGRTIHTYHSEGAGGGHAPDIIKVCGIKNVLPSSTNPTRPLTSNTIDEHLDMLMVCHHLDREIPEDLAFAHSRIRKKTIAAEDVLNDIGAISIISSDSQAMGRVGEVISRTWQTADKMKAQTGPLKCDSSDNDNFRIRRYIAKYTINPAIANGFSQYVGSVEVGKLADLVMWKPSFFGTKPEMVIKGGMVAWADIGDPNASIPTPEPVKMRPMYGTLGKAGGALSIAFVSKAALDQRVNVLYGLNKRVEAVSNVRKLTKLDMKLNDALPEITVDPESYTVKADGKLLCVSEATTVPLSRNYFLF

Structure (SMILES)	ABTS % Scavenging (ABTS method; 10 μM)	ABTS % Scavenging (ABTS method; 20 μM)	ABTS % Scavenging (ABTS method; 30 μM)	ABTS % Scavenging (ABTS method; 40 μM)	ABTS % Scavenging (ABTS method; 50 μM)	IC50 (ABTS method)	DPPH % Scavenging ([1]; 25 μM)	DPPH % Scavenging ([1]; 50 μM)	DPPH % Scavenging ([1]; 75 μM)	DPPH % Scavenging ([1]; 100 μM)	IC50 [1]	IC50 [2]	Type of Inhibition (α-glucosidase and α-amylase) (α-Glucosidase)	Types of inhibition (urease) (jack bean urease)	IC50 (jack bean urease)	superoxide anion % scavenging ([3]; 25 μM)	superoxide anion % scavenging ([3]; 50 μM)	superoxide anion % scavenging ([3]; 75 μM)	superoxide anion % scavenging ([3]; 100 μM)	IC50 [3]	also measured
CN(c1nccs1)S(=O)(=O)c1ccccc1 [Compound 36, N-Methyl-N-(thiazol-2-yl)benzenesulfonamide]	23.2 ± 0.11%	37.5 ± 0.2%	48.3 ± 0.21%	65.5 ± 0.01%	87.5 ± 0.05%	45.07 ± 0.09 µM	25.3 ± 0.07%	65.5 ± 0.12%	88.3 ± 0.11%	93.8 ± 0.09%	~49.3 µM and 49.3 µM	17.06 ± 0.03 µM	Non-competitive	Competitive	14.06 ± 0.03 µM	20.6 ± 0.11%	43.6 ± 0.12%	65.1 ± 0.5%	87.5 ± 0.08%	57.1 ± 0.09 µM	inhibition against both enzymes (α-glucosidase and α-amylase), in words (α-Glucosidase): weak inhibition
CN(c1nccs1)S(=O)(=O)c1ccc(Br)cc1 [Compound 35, 4-Bromo-N-methyl-N-(thiazol-2-yl)benzenesulfonamide]	33.02 ± 0.08%	31.05 ± 0.01%	43.01 ± 0.03%	62.2 ± 0.09%	105.13 ± 0.11%	38.01 ± 0.13 µM	28.1 ± 0.04%	34.4 ± 0.8%	61.5 ± 0.03%	89.1 ± 0.6%	53.1 ± 0.11 µM	20.21 ± 0.19 µM	Competitive	Competitive	18.7 µM	27 ± 0.12%	53 ± 0.05%	64 ± 0.04%	89 ± 0.28%	~38 µM and 38 µM	inhibition against both enzymes (α-glucosidase and α-amylase), in words (α-Glucosidase): weak inhibition
CN(c1nccs1)S(=O)(=O)c1ccc([N+](=O)[O-])cc1 [Compound 39, N-Methyl-4-nitro-N-(thiazol-2-yl)benzenesulfonamide]	24.02 ± 0.05%	39.01 ± 0.3%	47.06 ± 0.1%	72.11 ± 0.09%	102.03 ± 0.01%	36.09 ± 0.15 µM	15.04 ± 0.05%	55.02 ± 0.08%	77.08 ± 0.11%	91.01 ± 0.34%	43.02 ± 0.13 µM	43.71 ± 0.13 µM	Non-competitive	Non-competitive	38.17 ± 0.01 µM	22.2 ± 0.01%	48.5 ± 0.17%	71.4 ± 0.34%	93.8 ± 0.11%	54.1 ± 0.55 µM	inhibition against both enzymes (α-glucosidase and α-amylase), in words (α-Glucosidase): weak inhibition
C=CCN(c1nccs1)S(=O)(=O)c1ccccc1 [Compound 29, N-allyl-N-(thiazol-2-yl)benzenesulfonamide]	19.2 ± 0.5%	23.07 ± 0.13%	45.01 ± 0.19%	74.12 ± 0.17%	89.19 ± 0.12%	43.21 ± 0.15 µM	34.5 ± 0.21%	49.1 ± 0.13%	77.2 ± 0.7%	93.5 ± 0.08%	52.5 ± 0.11 µM	23.02 ± 0.15 µM	Non-competitive	Non-competitive	21.22 ± 0.17 µM	28 ± 0.07%	73 ± 0.20%	85 ± 0.13%	96 ± 0.32%	43 ± 0.17 µM	–
CN(c1nccs1)S(=O)(=O)c1ccc(Cl)cc1 [Compound 37, 4-Chloro-N-methyl-N-(thiazol-2-yl)benzenesulfonamide]	30.22 ± 0.22%	41.25 ± 0.11%	48.01 ± 0.12%	65.5 ± 0.07%	99.03 ± 0.15%	34.11 ± 0.16 µM	19 ± 0.17%	42.4 ± 0.8%	66.8 ± 0.15%	99.1 ± 0.21%	57.1 ± 0.11 µM	25.4 ± 0.31 µM	Non-competitive	Competitive	21.02 ± 0.21 µM	37 ± 0.21%	43 ± 0.6%	67 ± 0.03%	99 ± 0.15%	54 ± 0.15 µM	inhibition against both enzymes (α-glucosidase and α-amylase), in words (α-Glucosidase): weak inhibition
C=CCN(c1nccs1)S(=O)(=O)c1ccc(Br)cc1 [Compound 28, N-Allyl-4-bromo-N-(thiazol-2-yl)benzenesulfonamide]	10.01 ± 0.02%	27.3 ± 0.05%	48.08 ± 0.9%	55.7 ± 0.22%	99.06 ± 0.25%	~35 µM and 35 µM	48.2 ± 0.09%	70.7 ± 0.01%	85.3 ± 0.3%	91.2 ± 0.06%	~48.4 µM and 48.4 µM	36.1 ± 0.43 µM	Competitive	Non-competitive	29.55 ± 0.12 µM	25 ± 0.02%	66 ± 0.11%	77 ± 0.18%	99 ± 0.31%	~39 µM and 39 µM	–
O=S(=O)(c1ccc(Cl)cc1)N(Cc1ccccc1)c1nccs1 [Compound 23, N-benzyl-4-chloro-N-(thiazol-2-yl)benzenesulfonamide]	19.5 ± 0.05%	39.5 ± 0.24%	55.13 ± 0.13%	76.01 ± 0.5%	93.03 ± 0.31%	30.01 ± 0.11 µM	32.6 ± 0.21%	57.3 ± 0.01%	70.5 ± 0.16%	93.05 ± 0.32%	49.15 ± 0.05 µM	28.02 ± 0.07 µM	Non-competitive	Non-competitive	25.1 ± 0.28 µM	39 ± 0.3%	60 ± 0.56%	89 ± 0.07%	103 ± 0.19%	47 ± 0.11 µM	–
CN(c1nccs1)S(=O)(=O)c1ccc(F)cc1 [Compound 38, 4-Fluoro-N-methyl-N-(thiazol-2-yl)benzenesulfonamide]	13.2 ± 0.91%	35.3 ± 0.42%	41.2 ± 0.71%	48.13 ± 0.11%	79.3 ± 0.44%	49.03 ± 0.15 µM	21.3 ± 0.11%	67.3 ± 0.2%	89.3 ± 0.05%	95.01 ± 0.9%	69.5 ± 0.1 µM	27.15 ± 0.14 µM	Non-competitive	Competitive	24.31 ± 0.18 µM	31.5 ± 0.11%	45.01 ± 0.5%	55.7 ± 0.5%	92.5 ± 0.03%	67.6 ± 0.93 µM	–
C=CCN(c1nccs1)S(=O)(=O)c1ccc(OC)cc1 [Compound 27, N-allyl-4-methoxy-N-(thiazol-2-yl)benzenesulfonamide]	10.02 ± 0.05%	19.08 ± 0.03%	43.02 ± 0.09%	70.02 ± 0.11%	93.09 ± 0.02%	40.05 ± 0.08 µM	33.2 ± 0.01%	59.6 ± 0.2%	75.4 ± 0.2%	91.8 ± 0.03%	~39.2 µM and 39.2 µM	26.37 ± 0.22 µM	Non-competitive	Competitive	24.1 ± 0.34 µM	25 ± 0.17%	71 ± 0.25%	86 ± 0.03%	93 ± 0.52%	45 ± 0.19 µM	–
C=CCN(c1nccs1)S(=O)(=O)c1ccc([N+](=O)[O-])cc1 [Compound 32, N-Allyl-4-nitro-N-(thiazol-2-yl)benzenesulfonamide]	12.02 ± 0.03%	25.03 ± 0.01%	49.01 ± 0.09%	75.03 ± 0.02%	94.06 ± 0.21%	31.01 ± 0.09 µM	39.2 ± 0.2%	53.5 ± 0.3%	64.4 ± 0.01%	88.2 ± 0.2%	46.2 ± 0.01 µM	57.89 ± 0.18 µM	Non-competitive	Non-competitive	52.1 ± 1.12 µM	15 ± 0.05%	32 ± 0.02%	67 ± 0.11%	97 ± 0.51%	49 ± 0.12 µM	inhibition against both enzymes (J.B. and B.P urease), in words (jack bean urease): weak inhibition
